Laboratory results taken from article PMC10230191 (RSC Advances, 2023).

How the values were obtained:
[1] = Cytotoxicity in HepG2.2.15 cells; assay type: cell-based; details: human
In short: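 Cells plated at 2 × 10^3 per well, exposed continuously to test compound for 14 days; viable cells counted by CCK-8 relative to no-compound controls to give CC50.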

[2] = tested on: HBV; assay: Anti-HBV assay in HBV-producing HepG2 2.2.15 cells; assay type: cell-based, hepatitis B virus; details: for EC50: Hepatitis B virus, HepG2 2.2.15, 336 h, read-out: EC50 (nM) against HBV
In short: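 […] cells seeded at 4 × 10^3 per well with a range of test-compound concentrations; medium and compound renewed on days 3 and 7. On day 14, total cellular DNA was extracted and HBV genomes quantified by real-time PCR (95 °C 10 min; 50 cycles of 95 °C 10 s, 60 °C 1 min). Copies were derived from CT against 10-fold HBV plasmid dilutions, compared with no-compound controls, and EC50 was obtained by linear forecast.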

EC50 [2] [nM] | Structure (SMILES) | CC50 at 14 days [1] [nM] | times lower anti-HBV activity compared to compound (E)-6 ([2]; HepG2 2.2.15 cells, relative to (E)-6) [times]
0.3 ± 0.1 | N#C[C@]1(CO)O[C@@H](n2cnc3c(=O)[nH]c(N)nc32)C[C@@H]1O [Compound 2, 4′-cyano-deoxyguanosine, reference compound] | 3000 ± 200 | –
585 ± 358 | N#C[C@]1(CO)/C(=C/F)[C@@H](n2cnc3c(=O)[nH]c(N)nc32)C[C@@H]1O [(Z)-6, (1S,3S,5S,Z)-3-(2-Amino-6-oxo-1,6-dihydro-9H-purin-9-yl)-2-(fluoromethylene)-5-hydroxy-1-(hydroxymethyl)cyclopentane-1-carbonitrile] | > 100000 | ~500
1.2 ± 0.7 | N#C[C@]1(CO)/C(=C\F)[C@@H](n2cnc3c(=O)[nH]c(N)nc32)C[C@@H]1O [Compound (E)-6, (1S,3S,5S,E)-3-(2-Amino-6-oxo-1,6-dihydro-9H-purin-9-yl)-2-(fluoromethylene)-5-hydroxy-1-(hydroxymethyl)cyclopentane-1-carbonitrile] | 93000 | –
2.3 ± 0.6 | C=C1[C@H](CO)[C@@H](O)C[C@@H]1n1cnc2c(=O)[nH]c(N)nc21 [Compound 1, entecavir, reference compound] | 63000 | –
